Results as given in ChEMBL document CHEMBL1141482, “Selective, high affinity A(2B) adenosine receptor antagonists: N-1 monosubstituted 8-(pyrazol-4-yl)xanthines” (Bioorg Med Chem Lett, 2008).
pKi: −log10 of the molar value.

Key:
Homo sapiens [1] = organism: Homo sapiens; experiment: Selectivity for human A2B receptor over human A1 receptor
Adenosine receptor A1 = target: T1, Adenosine receptor A1 (Homo sapiens, UniProt P30542); experiment: Displacement of [3H]-CPX from human A1 receptor expressed in CHO cell membranes
T1 sequence (P30542 whole entry): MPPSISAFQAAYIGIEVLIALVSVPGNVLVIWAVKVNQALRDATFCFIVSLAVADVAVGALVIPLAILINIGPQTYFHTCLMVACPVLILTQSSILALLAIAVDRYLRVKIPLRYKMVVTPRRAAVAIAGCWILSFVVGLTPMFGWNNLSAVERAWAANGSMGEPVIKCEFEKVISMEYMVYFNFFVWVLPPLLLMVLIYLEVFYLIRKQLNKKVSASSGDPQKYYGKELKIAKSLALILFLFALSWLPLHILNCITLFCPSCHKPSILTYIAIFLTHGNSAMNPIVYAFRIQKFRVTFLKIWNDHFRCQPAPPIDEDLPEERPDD
Summary of the method: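 Competitive binding on membranes prepared from A1-expressing CHO cells, radioligand 3H-CPX at 0.5 nM.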

Homo sapiens [2] = organism: Homo sapiens; experiment: Selectivity for human A2B receptor over human A3 receptor
Adenosine receptor A3 = target: T2, Adenosine receptor A3 (Homo sapiens, UniProt P0DMS8); experiment: Displacement of [125I]-AB-MECA from human A3 receptor expressed in CHO cells; format: cell-based
T2 sequence (P0DMS8 whole entry): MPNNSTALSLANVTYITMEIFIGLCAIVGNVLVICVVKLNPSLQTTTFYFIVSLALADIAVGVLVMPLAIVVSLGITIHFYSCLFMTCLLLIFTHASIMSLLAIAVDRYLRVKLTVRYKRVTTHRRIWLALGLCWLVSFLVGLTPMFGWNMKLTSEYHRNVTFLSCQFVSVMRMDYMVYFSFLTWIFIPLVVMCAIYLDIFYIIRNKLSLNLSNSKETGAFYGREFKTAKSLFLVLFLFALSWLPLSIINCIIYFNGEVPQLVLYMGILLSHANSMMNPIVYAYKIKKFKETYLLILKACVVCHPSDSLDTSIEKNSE
Summary of the method: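 A3 binding: competition for sites labeled by 125I-AB-MECA using CHO cells expressing the A3 receptor.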

Homo sapiens [3] = organism: Homo sapiens; experiment: Selectivity for human A2B receptor over human A2A receptor
Adenosine receptor A2a = Adenosine receptor A2a (Homo sapiens, UniProt P29274); experiment: Displacement of [3H]ZM241385 from human A2A receptor expressed in HEK293 cell membranes
Summary of the method: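 A2A affinity by competition with 3H-ZM241385 (2 nM) for binding sites in membranes from HEK-A2A cells.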

Adenosine receptor A2b = target: T3, Adenosine receptor A2b (Homo sapiens, UniProt P29275); experiment: Displacement of [3H]-ZM241385 from human A2B receptor expressed in HEK293 cell membranes
T3 sequence (P29275 whole entry): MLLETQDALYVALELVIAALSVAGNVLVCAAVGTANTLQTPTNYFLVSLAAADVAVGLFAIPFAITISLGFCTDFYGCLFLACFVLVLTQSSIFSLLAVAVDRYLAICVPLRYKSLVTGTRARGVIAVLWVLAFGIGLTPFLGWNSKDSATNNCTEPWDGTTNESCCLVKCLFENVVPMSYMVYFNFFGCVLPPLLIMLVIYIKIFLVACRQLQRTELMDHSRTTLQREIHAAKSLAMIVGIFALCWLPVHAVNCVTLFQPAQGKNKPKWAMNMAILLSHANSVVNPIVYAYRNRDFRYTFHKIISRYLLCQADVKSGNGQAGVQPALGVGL
Summary of the method: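 Membranes from HEK cells expressing A2B; binding sites labeled with 3H-ZM241385 at 14 nM and displaced competitively.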

Sequence of Adenosine receptor A2a (P29274 whole entry): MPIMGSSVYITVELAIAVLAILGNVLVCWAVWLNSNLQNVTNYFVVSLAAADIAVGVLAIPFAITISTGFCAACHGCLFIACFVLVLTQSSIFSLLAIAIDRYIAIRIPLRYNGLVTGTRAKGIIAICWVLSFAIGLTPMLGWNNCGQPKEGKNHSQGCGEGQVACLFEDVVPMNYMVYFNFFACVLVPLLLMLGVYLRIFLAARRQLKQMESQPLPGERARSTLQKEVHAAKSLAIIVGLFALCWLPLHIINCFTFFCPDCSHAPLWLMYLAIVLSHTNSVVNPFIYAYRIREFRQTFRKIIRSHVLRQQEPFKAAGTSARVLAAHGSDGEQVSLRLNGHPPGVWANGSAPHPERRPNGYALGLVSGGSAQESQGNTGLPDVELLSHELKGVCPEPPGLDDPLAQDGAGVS

Row | Ratio Ki (Homo sapiens [1]) | pKi (Adenosine receptor A1) | Ratio Ki (Homo sapiens [2]) | pKi (Adenosine receptor A3) | Ratio Ki (Homo sapiens [3]) | pKi (Adenosine receptor A2a) | pKi (Adenosine receptor A2b) | Structure (SMILES)
1 |  |  |  |  |  |  | < 5.22 | O=c1[nH]c2nc(-c3cnn(Cc4ccccc4)c3)[nH]c2c(=O)n1Cc1ccccc1
2 | > 250 | < 5.22 | 70 | 5.80 | > 200 | < 5.30 | 7.62 | CC(C)Cn1c(=O)[nH]c2nc(-c3cnn(Cc4cccc(F)c4)c3)[nH]c2c1=O
3 | 550 | 5.48 | 30 | 6.74 | 460 | 5.56 | 8.22 | O=c1[nH]c2nc(-c3cnn(Cc4ccccc4)c3)[nH]c2c(=O)n1CC1CC1
4 |  |  |  |  |  |  | < 5.22 | Cn1c(=O)[nH]c(=O)c2[nH]c(-c3cnn(Cc4ccccc4)c3)nc21
5 | 160 | 5.74 | 15 | 6.80 | 160 | 5.76 | 7.96 | CCCn1c(=O)[nH]c2nc(-c3cnn(Cc4cccc(F)c4)c3)[nH]c2c1=O
6 |  |  |  |  |  |  | < 5.22 | O=c1[nH]c(=O)n(Cc2ccccc2)c2nc(-c3cnn(Cc4ccccc4)c3)[nH]c12
7 |  |  |  |  |  |  | < 5.22 | CCCCn1c(=O)[nH]c(=O)c2[nH]c(-c3cnn(Cc4ccccc4)c3)nc21
8 | 230 | 5.38 | 15 | 6.57 | > 280 | < 5.30 | 7.74 | CCCCn1c(=O)[nH]c2nc(-c3cnn(Cc4cccc(F)c4)c3)[nH]c2c1=O
9 |  |  |  |  |  |  | < 5.22 | CCCn1c(=O)[nH]c(=O)c2[nH]c(-c3cnn(Cc4ccccc4)c3)nc21
10 | > 460 | < 5.22 | 90 | 5.96 | > 380 | < 5.30 | 7.89 | CC(C)Cn1c(=O)[nH]c2nc(-c3cnn(Cc4ccccc4)c3)[nH]c2c1=O
11 | > 500 | < 5.22 | > 750 | < 5.05 | > 410 | < 5.30 | 7.92 | CC(C)Cn1c(=O)[nH]c2nc(-c3cnn(Cc4cc(-c5ccccc5)on4)c3)[nH]c2c1=O
12 | 120 | 5.80 | 10 | 6.92 | > 380 | < 5.30 | 7.89 | CCCn1c(=O)[nH]c2nc(-c3cnn(Cc4ccccc4)c3)[nH]c2c1=O
13 | 150 | 5.29 | 3 | 6.96 | 100 | 5.47 | 7.47 | CCCCn1c(=O)[nH]c2nc(-c3cnn(Cc4ccccc4)c3)[nH]c2c1=O
14 | > 80 | < 5.22 | 30 | 5.67 | > 70 | < 5.30 | 7.14 | CCn1c(=O)[nH]c2nc(-c3cnn(Cc4cccc(F)c4)c3)[nH]c2c1=O
15 | 7 |  | 16 |  | 26 |  |  | CCCn1c(=O)c2[nH]c(-c3cnn(Cc4ccccc4)c3)nc2n(CCC)c1=O
16 |  |  |  |  |  |  | < 5.22 | CC(C)Cn1c(=O)[nH]c(=O)c2[nH]c(-c3cnn(Cc4ccccc4)c3)nc21
17 |  |  |  |  |  |  | < 5.22 | CCn1c(=O)[nH]c(=O)c2[nH]c(-c3cnn(Cc4ccccc4)c3)nc21

Continued, compound first:

Row | Structure (SMILES) | Ratio Ki (Homo sapiens [1]) | pKi (Adenosine receptor A1) | Ratio Ki (Homo sapiens [2]) | pKi (Adenosine receptor A3) | Ratio Ki (Homo sapiens [3]) | pKi (Adenosine receptor A2a) | pKi (Adenosine receptor A2b)
18 | O=c1[nH]c2nc(-c3cnn(Cc4cccc(C(F)(F)F)c4)c3)[nH]c2c(=O)n1CC1CC1 | > 2000 | < 5.22 | 300 | 6.00 | > 1600 | < 5.30 | 8.52
19 | O=c1[nH]c2nc(-c3cnn(Cc4noc(-c5ccc(Cl)cc5)n4)c3)[nH]c2c(=O)n1CC1CC1 | > 120 | < 5.22 | > 190 | < 5.05 | > 100 | < 5.30 | 7.32
20 | O=c1[nH]c2nc(-c3cnn(Cc4cccc(F)c4)c3)[nH]c2c(=O)n1CC1CC1 | 42 | 6.68 |  |  | 20 | 7.00 | 8.30
21 | CCCn1c(=O)[nH]c2nc(-c3cnn(Cc4cccc(C(F)(F)F)c4)c3)[nH]c2c1=O | > 750 | < 5.22 | 80 | 6.15 | > 620 | < 5.30 | 8.10
22 | CCCn1c(=O)c2[nH]c(-c3cnn(Cc4cc(-c5ccccc5)on4)c3)nc2n(CCC)c1=O | 110 |  | 130 |  | 30 |  | 
23 | O=c1[nH]c2nc(-c3cnn(Cc4cc(-c5ccc(C(F)(F)F)cc5)on4)c3)[nH]c2c(=O)n1CC1CC1 | > 400 | < 5.22 | > 600 | < 5.05 | > 300 | < 5.30 | 7.82
24 | CC(C)Cn1c(=O)[nH]c2nc(-c3cnn(Cc4noc(-c5ccc(C(F)(F)F)cc5)n4)c3)[nH]c2c1=O | > 400 | < 5.22 | > 650 | < 5.05 | > 350 | < 5.30 | 7.85
25 | CCCn1c(=O)c2[nH]c(-c3cnn(Cc4cccc(C(F)(F)F)c4)c3)nc2n(CCC)c1=O | 12 | 6.80 | 10 | 6.85 | 27 |  | 
26 | CC(C)Cn1c(=O)[nH]c2nc(-c3cnn(Cc4cccc(C(F)(F)F)c4)c3)[nH]c2c1=O | > 210 | < 5.22 | > 320 | < 5.05 | > 180 | < 5.30 | 7.55
27 | CCn1c(=O)[nH]c2nc(-c3cnn(Cc4cccc(C(F)(F)F)c4)c3)[nH]c2c1=O | > 1000 | < 5.22 | > 1500 | < 5.05 | > 830 | < 5.30 | 8.22
28 | CCCn1c(=O)c2[nH]c(-c3cnn(Cc4noc(-c5ccccc5)n4)c3)nc2n(CCC)c1=O | 50 |  | 30 |  | 85 |  | 
29 | CCCCn1c(=O)[nH]c2nc(-c3cnn(Cc4cccc(C(F)(F)F)c4)c3)[nH]c2c1=O | > 200 | < 5.22 | > 300 | < 5.05 | > 170 | < 5.30 | 7.52
30 | CCCCn1c(=O)[nH]c2nc(-c3cnn(Cc4noc(-c5ccc(Cl)cc5)n4)c3)[nH]c2c1=O | > 260 | < 5.22 | > 400 | < 5.05 | > 210 | < 5.30 | 7.64
31 | CCCn1c(=O)c2[nH]c(-c3cnn(Cc4cccc(F)c4)c3)nc2n(CCC)c1=O | 13 |  | 4 | 7.24 | 18 |  | 
32 | CCCn1c(=O)[nH]c2nc(-c3cnn(Cc4noc(-c5ccccc5)n4)c3)[nH]c2c1=O | 200 | 5.46 | > 600 | < 5.05 | > 300 | < 5.30 | 7.82
33 | CCCn1c(=O)[nH]c2nc(-c3cnn(Cc4noc(-c5ccc(Cl)cc5)n4)c3)[nH]c2c1=O | > 850 | < 5.22 | > 1280 | < 5.05 | > 700 | < 5.30 | 8.15
34 | CCCn1c(=O)[nH]c2nc(-c3cnn(Cc4cc(-c5ccc(Cl)cc5)on4)c3)[nH]c2c1=O | > 30 | < 5.22 |  |  | > 30 | < 5.30 | 6.77
